Results taken from ChEMBL document CHEMBL3526065, “Metabolism of [6]-shogaol in mice and in cancer cells” (Drug Metab Dispos, 2012).

Legend:
[1] = Drug level in C57BL/6J mouse feces treated with [6]-shogaol at 200 mg/kg, po by HPLC-ECD analysis relative to control; assay type: ADME, organism-based; design: dose 200 mg/kg, route oral; conditions: in vivo
In short: (§1)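 Female C57BL/6J mice gavaged once with 200 mg/kg in corn oil, or corn oil alone (n = 5 each). 24-h feces collected in metabolic cages. Feces extracted by sonication 90 min in MeOH/H2O (50/50) + 0.1% acetic acid, centrifuged, diluted fivefold. Analysed by HPLC with electrochemical array detection (Gemini C18, phosphate/acetonitrile/THF gradient), compared against vehicle controls.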

[2] = Drug metabolism in human HCT116 cells assessed as retention time treated with 10 uM [6]-shogaol after 24 hrs by HPLC-ECD analysis; assay type: ADME, cell-based; conditions: hct-116, 24 h
In short: (§2)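 Cells (1.0 × 10⁶) attached 24 h in six-well plates, then exposed to 10 μM final in McCoy's 5A with 10% FBS. Extracted with equal volume acetonitrile, diluted 5-fold, analysed by HPLC with electrochemical detection.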

[3] = Antioxidant activity assessed as DPPH radical scavenging activity; assay type: physicochemical
[4] = Drug excretion in C57BL/6J mouse feces assessed as 5-methylthio-1-(4'-hydroxy-3'-methoxyphenyl)-decan-3-ol formation at 200 mg/kg, po by HPLC-ECD analysis relative to control; assay type: ADME, organism-based; design: dose 200 mg/kg, route oral; conditions: in vivo; in short: as §1
[5] = Drug metabolism in human HCT116 cells assessed as 1-(4'-hydroxy-3'-methoxyphenyl)-decan-3-one formation at 10 uM after 24 hrs by HPLC-ECD analysis; assay type: ADME, cell-based; conditions: hct-116, 24 h; in short: as §2
[6] = Drug excretion in C57BL/6J mouse feces assessed as 1-(4'-hydroxy-3'-methoxyphenyl)-decan-3-ol formation at 200 mg/kg, po by HPLC-ECD analysis relative to control; assay type: ADME, organism-based; design: dose 200 mg/kg, route oral; conditions: in vivo; in short: as §1
[7] = Drug recovery in C57BL/6J mouse urine assessed as sulfated form of metabolite formation at 200 mg/kg, po by HPLC-ECD analysis; assay type: ADME, organism-based; design: dose 200 mg/kg, route oral; conditions: in vivo
In short: (§3)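 Female C57BL/6J mice gavaged with 200 mg/kg in corn oil or vehicle (n = 5); 24-h urine collected in metabolic cages. 50 μl urine deproteinized with MeOH. Analysis with and without deconjugation.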

HCT-116 [8] = experiment: Induction of apoptosis in human HCT116 cells assessed as apoptotic cells at 20 uM after 24 hrs by TUNEL assay; assay type: functional
In short: (§4)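 HCT-116 or H-1299 cells seeded at 1.0 × 10⁵/well, after 24 h exposed for 24 h to compound (10–80 μM) or DMSO control. Cells were proteinase K-pretreated, formaldehyde-fixed, and slide-mounted for peroxidase TUNEL staining. Ten fields per slide counted at 400×; brown-nucleus cells given as percentage of total cells; mean ± S.E., n = 10.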

[9] = Drug excretion in C57BL/6J mouse feces assessed as 5-methylthio-1-(4'-hydroxy-3'-methoxyphenyl)-decan-3-one formation at 200 mg/kg, po by HPLC analysis relative to control; assay type: ADME, organism-based; design: dose 200 mg/kg, route oral; conditions: in vivo; in short: as §1
[10] = Drug recovery in C57BL/6J mouse urine assessed as glucuronidated form of metabolite formation at 200 mg/kg, po by HPLC-ECD analysis; assay type: ADME, organism-based; design: dose 200 mg/kg, route oral; conditions: in vivo; in short: as §3
[11] = Drug metabolism in mouse CL-13 cells assessed as 1-(4'-hydroxy-3'-methoxyphenyl)-decan-3-ol formation at 10 uM after 24 hrs by HPLC-ECD analysis; assay type: ADME, cell-based; conditions: cl-13, 24 h; in short: as §2
NCI-H1299 [12] = experiment: Induction of apoptosis in human H1299 cells assessed as apoptotic cells at 10 uM after 24 hrs by TUNEL assay; assay type: functional; in short: as §4
[13] = Drug excretion in C57BL/6J mouse feces assessed as 5-methoxy-1-(4'-hydroxy-3'-methoxyphenyl)-decan-3-one formation at 200 mg/kg, po by HPLC-ECD analysis relative to control; assay type: ADME, organism-based; design: dose 200 mg/kg, route oral; conditions: in vivo; in short: as §1
[14] = Drug metabolism in human H1299 cells assessed as 1-(4'-hydroxy-3'-methoxyphenyl)-decan-3-ol formation at 10 uM after 24 hrs by HPLC-ECD analysis; assay type: ADME, cell-based; conditions: nci-h1299, 24 h; in short: as §2
Plasma [15] = experiment: Drug metabolism in A/J mouse plasma assessed as glucuronidated form of metabolite formation at 200 mg/kg, po after 2 to 4 hrs by HPLC-ECD analysis; conditions: in vivo
[16] = Drug excretion in C57BL/6J mouse feces assessed as 5-N-acetylcysteinyl-[6]-shogaol formation at 200 mg/kg, po by HPLC-ECD analysis relative to control; assay type: ADME, organism-based; design: dose 200 mg/kg, route oral; conditions: in vivo; in short: as §1
[17] = Drug excretion in C57BL/6J mouse feces assessed as 5-cysteinyl-[6]-shogaol formation at 200 mg/kg, po by HPLC-ECD analysis relative to control; assay type: ADME, organism-based; design: dose 200 mg/kg, route oral; conditions: in vivo; in short: as §1
[18] = Cytotoxicity against human H1299 cells assessed as growth inhibition after 24 hrs by MTT assay; assay type: functional, cell-based; conditions: NCI-H1299, 24 h
In short: (§5)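 Cells seeded at 3000/well, attached 24 h at 37°C, then exposed to test agents (0–80 μM, 0.1% DMSO final) for 24 h in McCoy's 5A with 10% FBS. Medium replaced with 2.41 mM MTT for 3 h at 37°C; formazan dissolved in DMSO, absorbance 550 nm. Viability as percentage of DMSO control; mean ± S.D., n = 6.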

NCI-H1299 [19] = experiment: Induction of apoptosis in human H1299 cells assessed as apoptotic cells at 20 uM after 24 hrs by TUNEL assay; assay type: functional; in short: as §4
[20] = Drug recovery in C57BL/6J mouse urine assessed as glucuronidated form of metabolite formation at 200 mg/kg, po by LC/MS analysis; assay type: ADME, organism-based; design: dose 200 mg/kg, route oral; conditions: in vivo; in short: as §3
HT-29 [21] = experiment: Drug metabolism in human HT-29 cells assessed as 1-(4'-hydroxy-3'-methoxyphenyl)-decan-3-ol formation at 10 uM by HPLC-ECD analysis; assay type: ADME, cell-based; conditions: ht-29, 10 µM; in short: as §2
HT-29 [22] = experiment: Drug metabolism in human HT-29 cells assessed as 1-(4'-hydroxy-3'-methoxyphenyl)-decan-3-one formation at 10 uM by HPLC-ECD analysis; assay type: ADME, cell-based; conditions: ht-29, 10 µM; in short: as §2
Plasma [23] = experiment: Drug metabolism in A/J mouse plasma assessed as glucuronidated form of metabolite formation at 200 mg/kg, po after 2 to 4 hrs by LC/MS analysis; conditions: in vivo
[24] = Drug excretion in C57BL/6J mouse feces assessed as 1-(4'-hydroxy-3'-methoxyphenyl)-decan-3-one formation at 200 mg/kg, po by HPLC analysis relative to control; assay type: ADME, organism-based; design: dose 200 mg/kg, route oral; conditions: in vivo; in short: as §1
[25] = Drug excretion in C57BL/6J mouse feces assessed as 3',4'-dihydroxyphenyl-decan-3-one formation at 200 mg/kg, po by HPLC-ECD analysis relative to control; assay type: ADME, organism-based; design: dose 200 mg/kg, route oral; conditions: in vivo; in short: as §1
[26] = Drug metabolism in human HCT116 cells assessed as 1-(4'-hydroxy-3'-methoxyphenyl)-4-decen-3-ol formation at 10 uM after 24 hrs by HPLC-ECD analysis; assay type: ADME, cell-based; conditions: hct-116, 24 h; in short: as §2
[27] = Drug recovery in C57BL/6J mouse urine assessed as sulfated form of metabolite formation at 200 mg/kg, po by LC/MS analysis; assay type: ADME, organism-based; design: dose 200 mg/kg, route oral; conditions: in vivo; in short: as §3
[28] = Drug excretion in C57BL/6J mouse feces assessed as (2R)-2-acetamido-3-(3-hydroxy-1-(4-hydroxy-3-methoxyphenyl)decan-5-ylthio)propanoic acid formation at 200 mg/kg, po by HPLC-ECD analysis relative to control; assay type: ADME, organism-based; design: dose 200 mg/kg, route oral; conditions: in vivo; in short: as §1
[29] = Cytotoxicity against human HCT116 cells assessed as growth inhibition after 24 hrs by MTT assay; assay type: functional, cell-based; conditions: HCT-116, 24 h; in short: as §5
[30] = Drug excretion in C57BL/6J mouse feces assessed as (2R)-2-amino-3-(3-hydroxy-1-(4-hydroxy-3-methoxyphenyl)decan-5-ylthio)propanoic acid formation at 200 mg/kg, po by HPLC-ECD analysis relative to control; assay type: ADME, organism-based; design: dose 200 mg/kg, route oral; conditions: in vivo; in short: as §1
Plasma [31] = experiment: Drug metabolism in C57BL/6J mouse plasma assessed as sulfated form of metabolite formation at 200 mg/kg, po after 2 to 4 hrs by LC/MS analysis; assay type: ADME, organism-based; design: dose 200 mg/kg, route oral; conditions: in vivo
[32] = Drug excretion in C57BL/6J mouse feces assessed as 1-(4'-hydroxy-3'-methoxyphenyl)-4-decen-3-ol formation at 200 mg/kg, po by HPLC-ECD analysis relative to control; assay type: ADME, organism-based; design: dose 200 mg/kg, route oral; conditions: in vivo; in short: as §1
[33] = Drug metabolism in human HCT116 cells assessed as 1-(4'-hydroxy-3'-methoxyphenyl)-decan-3-ol formation at 10 uM after 24 hrs by HPLC-ECD analysis; assay type: ADME, cell-based; conditions: hct-116, 24 h; in short: as §2
[34] = Drug metabolism in human H1299 cells assessed as 1-(4'-hydroxy-3'-methoxyphenyl)-decan-3-one formation at 10 uM after 24 hrs by HPLC-ECD analysis; assay type: ADME, cell-based; conditions: nci-h1299, 24 h; in short: as §2
[35] = Drug excretion in C57BL/6J mouse feces assessed as 2-((2R)-2-amino-3-(3-hydroxy-1-(4-hydroxy-3-methoxyphenyl)decan-5-ylthio)propanamido)acetic acid formation at 200 mg/kg, po by HPLC-ECD analysis relative to control; assay type: ADME, organism-based; design: dose 200 mg/kg, route oral; conditions: in vivo; in short: as §1
Plasma [36] = experiment: Drug metabolism in A/J mouse plasma assessed as sulfated form of metabolite formation at 200 mg/kg, po after 2 to 4 hrs by HPLC analysis; conditions: in vivo
HCT-116 [37] = experiment: Induction of apoptosis in human HCT116 cells assessed as apoptotic cells at 10 uM after 24 hrs by TUNEL assay; assay type: functional; in short: as §4
[38] = Drug metabolism in mouse CL-13 cells assessed as 1-(4'-hydroxy-3'-methoxyphenyl)-decan-3-one formation at 10 uM by HPLC-ECD analysis; assay type: ADME, cell-based; conditions: cl-13, 10 µM; in short: as §2

In the case of CCCCCC(CC(O)CCc1ccc(O)c(OC)c1)SCC(N)C(=O)O (centres undefined), the Drug excretion [1] is reported as “metabolite_detected”.

With CCCCCC(CC(=O)CCc1ccc(O)c(OC)c1)SCC(N)C(=O)O (centres undefined) the Drug excretion [1] was “metabolite_detected”.

With CCCCCC(CC(O)CCc1ccc(O)c(OC)c1)SC (centres undefined) the Drug excretion [1] was “metabolite_detected”.

Molecule CCCCCC(CC(=O)CCc1ccc(O)c(OC)c1)SC[C@H](NC(=O)CC[C@H](N)C(=O)O)C(=O)NCC(=O)O (some centres undefined) has a Retention_time [2] of 14.5 min.

With CCCCCCCC(=O)CCc1ccc(O)c(O)c1 the Drug excretion [1] was “metabolite_detected”.

With CCCCCC(CC(=O)CCc1ccc(O)c(OC)c1)SC (centres undefined) the Drug excretion [1] was “metabolite_detected”.

Work on CCCCCCCCC[C@H](O)CC(=O)CCc1ccc(O)c(OC)c1 yielded an IC50 [3] of 12 µM.

CCCCC[C@H](O)CC(=O)CCc1ccc(O)c(OC)c1 [GINGEROL] gave an IC50 [3] of 28 µM.

For CCCCC/C=C/C(=O)CCc1ccc(O)c(OC)c1 [SHOGAOL], the Drug excretion [4] was “metabolite_detected”, the Drug metabolism [5] was “metabolite_detected” and the Drug excretion [6] was “metabolite_detected”. For the same molecule, the Drug recovery [7] was “metabolite_detected”, the Activity (HCT-116 [8]) was 31.2% and the Drug excretion [9] was “metabolite_detected”. The Drug recovery [10] was “metabolite_detected”, the Drug metabolism [11] was “metabolite_detected” and the Activity (NCI-H1299 [12]) was 5.2%. For the same molecule, the Drug excretion [13] was “metabolite_detected”, the IC50 [3] was 8 µM and the Drug metabolism [14] was “metabolite_detected”. For the same molecule, the Drug metabolism (Plasma [15]) was “metabolite_detected”, the Drug excretion [16] was “metabolite_detected” and the Drug excretion [17] was “metabolite_detected”. The IC50 [18] was 16.9 µM, the Activity (NCI-H1299 [19]) was 31.6% and the Drug recovery [20] was “metabolite_detected”. For the same molecule, the Drug metabolism (HT-29 [21]) was “metabolite_detected”, the Drug metabolism (HT-29 [22]) was “metabolite_detected” and the Drug metabolism (Plasma [23]) was “metabolite_detected”. The Drug excretion [24] was “metabolite_detected”, the Drug excretion [25] was “metabolite_detected” and the Drug metabolism [26] was “metabolite_detected”. The Drug recovery [27] was “metabolite_detected”, the Drug excretion [28] was “metabolite_detected” and the IC50 [29] was 18.7 µM. The Drug excretion [30] was “metabolite_detected”, the Drug metabolism (Plasma [31]) was “metabolite_detected” and the Drug excretion [32] was “metabolite_detected”. The Drug metabolism [33] was “metabolite_detected”, the Drug metabolism [34] was “metabolite_detected” and the Drug excretion [35] was “metabolite_detected”. For the same molecule, the Drug metabolism (Plasma [36]) was “metabolite_detected”, the Activity (HCT-116 [37]) was 10.3% and the Drug metabolism [38] was “metabolite_detected”.
